Measurements: ChEMBL document CHEMBL4033788, “Novel Ligustrazine-Based Analogs of Piperlongumine Potently Suppress Proliferation and Metastasis of Colorectal Cancer Cells in Vitro and in Vivo” (J Med Chem, 2018)
Converted amounts (≈) assume the structure as drawn. The source made the active and inactive calls. The rule behind the calls is not given here.

Key:
[1] = test system: HCT-116; assay: Inhibition of TGF-beta1-induced increase in expression levels of snail protein in human HCT116 cells at 50 nM after 48 hrs by Western blot analysis; assay type: functional, cell-based
Summary of the method: (§1)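 HCT-116 cells (1 × 10^6/well, plated overnight) were exposed to TGF-β1 (10 ng/mL) for 48 h, with or without test compound; vehicle was 0.1% DMSO. Lysates (20 μg/lane) were run on 7.5% SDS-PAGE and blotted to PVDF, with primary antibody overnight at 4 °C and HRP/ECL detection. Band densities were normalised to β-actin across three independent experiments.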

[2] = test system: U-87 MG; assay: Antiproliferative activity against human U87MG cells after 72 hrs in presence of ligustrazine by MTT assay; assay type: functional, cell-based, U-87MG ATCC
Summary of the method: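 Cells grown in RPMI 1640 with 10% FBS in 96-well plates overnight, then exposed to test agents in triplicate for 72 h. MTT (5 mg/mL stock) added for the last 4 h, formazan dissolved in DMSO, absorbance read at 570 nm. Inhibition = (1 − OD treated/OD control) × 100%.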

[3] = test system: HCT-116; assay: Antiproliferative activity against human HCT116 cells at 8 uM pretreated with GSH for 1 hr measured after 72 hrs by MTT assay; assay type: functional, cell-based
Summary of the method: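 HCT-116 cells pretreated with or without GSH (10 mM) for 1 h, washed, then treated for 72 h. Viability measured by MTT and inhibitory rates calculated. Mean ± SD of three independent experiments.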

[4] = test system: HCT-116; assay: Antimigratory activity in human HCT116 cells assessed as inhibition of TGF-beta1-induced cell migration at 50 nM after 48 hrs by trans-well assay; assay type: functional, cell-based
Summary of the method: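 HCT-116 cells (1 × 10^5/well) placed in upper chambers of 8 μm pore transwells. Lower chambers held, in triplicate, medium alone or TGF-β1 (10 ng/mL) with or without test agents (2, 10, 50 nM) for 48 h. Non-migrated cells removed, migrated cells stained with crystal violet, 10 fields per well counted blinded. Three independent experiments.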

[5] = test system: HCT-116; assay: Inhibition of IL-1beta-mediated adhesion of human rhodamine 123-labeled HCT116 cells to HUVEC at 50 nM after 1 hr by fluoresence assay; assay type: functional, cell-based
Summary of the method: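 HUVEC monolayers pretreated with or without IL-1β (1 ng/mL) for 4 h, then washed. Rhodamine 123-labeled HCT-116 cells added with vehicle or test agent (2, 10, 50 nM) at 37 °C for 1 h. Non-adherent cells washed off; percent adhered cells determined by fluorescence microscopy. Three separate experiments.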

[6] = Thiol reactivity in DMSO assessed as addition reaction at C8 position at 5 mg up to 8 hrs in presence of 3.0 equiv methyl thioglycolate by 1H NMR analysis
[7] = test system: HCT-116; assay: Antitumor activity against human HCT116 cells xenografted in BALB/c nude mouse assessed as reduction in tumor volume at 2.5 to 5 mg/kg, ip administered daily for 21 consecutive days; assay type: functional, organism-based
Summary of the method: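 Male BALB/c nude mice, 3–5 weeks old, inoculated subcutaneously with 1 × 10^7 HCT-116 cells. At about 75 mm³ tumor volume, randomized (n = 8/group) and dosed intraperitoneally daily. Volume by caliper as d² × D/2. At the end, tumors excised and weighed; inhibition = (Wcontrol − Wtreated)/Wcontrol × 100%.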

[8] = test system: A549; assay: Antiproliferative activity against human A549 cells after 72 hrs by MTT assay; assay type: functional, cell-based; settings: A549, 72 h
[9] = test system: HCT-116; assay: Inhibition of TGF-beta1-induced increase in expression levels of twist protein in human HCT116 cells after 48 hrs by Western blot analysis; assay type: functional, cell-based; summary of the method: as §1
[10] = test system: Mus musculus; assay: Acute toxicity in ICR mouse assessed as mortality at 400 mg/kg, ip administered for 14 days; assay type: organism-based; settings: in vivo, 336 h
[11] = Acute toxicity in ICR mouse assessed as survival rate at 200 mg/kg, ip administered for 14 days relative to control; assay type: organism-based; settings: in vivo
[12] = test system: HCT-116; assay: Induction of ROS accumulation in human HCT116 cells up to 3 hrs in presence of GSH by DCFH-DA staining-based fluorescence spectrometric analysis; assay type: functional, cell-based
[13] = test system: HCT-116; assay: Antimetastatic activity against human HCT116 cells xenografted in BALB/c nude mouse model assessed as reduction in lung metastatic nodules at 2 to 4 mg/kg, ip administered thrice a week for 6 consecutive weeks by H and E staining-based assay; assay type: functional, organism-based
Summary of the method: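 BALB/c nude mice received HCT-116 cells into the tail vein, then were randomized and dosed intraperitoneally (1, 2 or 4 mg/kg) three times weekly. Body weight recorded weekly. Lungs sectioned (4 μm), H&E stained, and nodule number and area scored blinded in three sections per mouse. Nodule counts n = 4–6 per group.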

[14] = Acute toxicity in ICR mouse assessed as survival rate at 300 mg/kg, ip administered for 14 days relative to control; assay type: organism-based; settings: in vivo
[15] = biological target: RAC-alpha serine/threonine-protein kinase (Homo sapiens) (UniProt P31749); assay: Inhibition of TGF-beta1-induced AKT phosphorylation in human HCT116 cells after 48 hrs by Western blot analysis; assay type: cell-based
Sequence of RAC-alpha serine/threonine-protein kinase (Homo sapiens) (P31749 whole entry): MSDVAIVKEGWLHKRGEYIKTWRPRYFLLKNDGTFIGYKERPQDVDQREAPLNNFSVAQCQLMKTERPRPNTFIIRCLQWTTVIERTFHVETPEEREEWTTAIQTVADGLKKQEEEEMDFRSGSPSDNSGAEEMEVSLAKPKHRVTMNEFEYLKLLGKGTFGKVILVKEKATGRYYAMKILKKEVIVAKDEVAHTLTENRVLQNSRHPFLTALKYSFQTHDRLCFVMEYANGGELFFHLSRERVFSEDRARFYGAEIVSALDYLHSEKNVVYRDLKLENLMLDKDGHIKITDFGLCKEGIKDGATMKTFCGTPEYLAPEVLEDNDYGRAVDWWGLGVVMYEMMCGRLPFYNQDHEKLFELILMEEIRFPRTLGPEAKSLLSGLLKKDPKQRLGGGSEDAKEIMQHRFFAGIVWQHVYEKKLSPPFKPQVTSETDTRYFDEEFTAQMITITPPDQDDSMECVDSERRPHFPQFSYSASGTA
Summary of the method: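 HCT-116 cells treated with or without TGF-β1 (10 ng/mL) for 48 h, with or without test agent. Lysates (20 μg/lane) run on 7.5% SDS-PAGE and transferred to PVDF. Probed for p-Akt (Ser473), Akt, p-GSK-3β (S9), GSK-3β, E-cadherin, MMP-9 and β-actin, detected by ECL. Densitometry relative to β-actin or total protein. Three independent experiments.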

[16] = test system: HCT-116; assay: Inhibition of TGF-beta1-induced increase in expression levels of vimentin protein in human HCT116 cells after 48 hrs by Western blot analysis; assay type: functional, cell-based; summary of the method: as §1
[17] = Aqueous solubility of compound by HPLC analysis; assay type: physicochemical; settings: water
Summary of the method: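 Compound shaken in pure water or 50 mM phosphate buffer pH 7.4 at 20 °C, then centrifuged. Supernatant assayed by C18 HPLC (acetonitrile–water 60/40, 1.0 mL/min, 254 nm). Triplicate.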

[18] = test system: Mus musculus; assay: Cardiotoxicity in BALB/c nude mouse xenografted with human HCT116 cells at 2.5 to 5 mg/kg, ip administered for 21 consecutive days; assay type: toxicity, organism-based; settings: in vivo
Summary of the method: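 Male BALB/c nude mice (3−5 weeks) inoculated sc with 1 × 10^7 HCT-116 cells; at tumour volume about 75 mm3 randomized (n = 8 per group) and dosed ip daily at 2.5 or 5 mg/kg for 21 consecutive days. Body weights monitored; liver, kidney, lung and heart inspected for size and morphology at sacrifice.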

For `COc1cc(/C=C/C(=O)N2CCC=CC2=O)cc(OC)c1OC` [PIPLARTINE], the inhibition [1] was “Active”, the IC50 [2] was 16.1 µM and the Activity [3] was “inactive”. For the same compound, the Activity [4] was “Active” and the inhibition [5] was “Active”.

With `Cc1nc(C)c(/C=C/C(=O)N2CCC=C(Cl)C2=O)nc1C` the Drug metabolism [6] was “Metabolite not detected”, the Activity [7] was “Active” and the IC50 [8] was 2.21 µM. The inhibition [9] was “Dose-dependent effect”, the Activity [10] was “Toxic” and the survival at 336 h [11] was 30%. The Activity [12] was “inactive”, the Activity [13] was “Active” and the survival at 336 h [14] was 10%. For the same compound, the inhibition [15] was “Dose-dependent effect”, the inhibition [16] was “Dose-dependent effect” and the solubility [17] was 22.8 µg/mL (≈ 74.7 µM). For the same compound, the Activity [18] was “Non-Toxic”.
